Shown are actives, neighbours in structure and some others; about 1.8% of the full set was active somewhere.
NPY1 pot ag – NPY-Y1 receptor potentiators or agonists, primary screen, cell-based; Neuropeptide Y receptor type 1 (Homo sapiens), P25929; NPY-Y1 expressing cells, potentiator/agonist activation; activation, % at 3.6 µM; actives 0.37% (n = 220,000); AID 1304, 2008; in the data active = activation above about 33%, passing the limit was not always enough;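 note: cells stimulated with NPY at EC10 then isoproterenol at EC100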
NPY-Y2 antag – NPY-Y2 receptor antagonists, primary screen, cell-based; Neuropeptide Y receptor type 2 (Homo sapiens), P49146; NPY-Y2 expressing cells, antagonist mode; inhibition, % at 2.7 µM; actives 0.99% (n = 140,000); in the data active = inhibition above about 17%
Target sequence (P49146 whole entry, looked up): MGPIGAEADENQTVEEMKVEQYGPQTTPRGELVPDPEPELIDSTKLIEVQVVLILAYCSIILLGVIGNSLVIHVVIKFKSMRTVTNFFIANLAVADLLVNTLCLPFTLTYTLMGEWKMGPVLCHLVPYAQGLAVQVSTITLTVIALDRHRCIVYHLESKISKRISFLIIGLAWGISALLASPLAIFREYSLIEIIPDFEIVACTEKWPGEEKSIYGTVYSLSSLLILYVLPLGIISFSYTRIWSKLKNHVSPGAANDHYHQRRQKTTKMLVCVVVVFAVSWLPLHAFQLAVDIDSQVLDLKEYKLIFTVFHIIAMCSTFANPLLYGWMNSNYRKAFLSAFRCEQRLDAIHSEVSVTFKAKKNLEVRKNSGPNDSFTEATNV
NPY-Y2 PAM-ag – NPY-Y2 potentiators or agonists, primary screen, cell-based; actives 0.45% (n = 220,000); cells expressing NPY-Y2, potentiator/agonist read-out; Neuropeptide Y receptor type 2 (Homo sapiens), P49146; AID 1359, 2008; activation, % at 3.6 µM; in the data active = activation above about 27%;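 note: cells stimulated with NPY near EC25 plus isoproterenol at EC100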
NPY-Y1 antag – NPY-Y1 receptor antagonists, primary screen, cell-based. Neuropeptide Y receptor type 1 (Homo sapiens), P25929. HEK293-CNG Y1 cells, membrane potential fluorescence; NPY at EC95, then isoproterenol. inhibition, % at 3.6 µM. actives 1% (n = 200,000);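 active = inhibition above the campaign mean inhibition of all tested compounds plus 3 SD, cut at about 20% in these data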
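Material: HEK293 cells co-expressing NPY Y1 receptor and cyclic-nucleotide gated channel. Timing: compound incubation 1 h at room temperature, readout 45 min post-stimulation. Signal: fluorescence, membrane potential probe.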
NPY-Y1 antag ct – NPY-Y1 receptor antagonists, selectivity check, counter-screen for NPY-Y2 antagonist project, cell-based; shares compounds with NPY-Y2 antag; cell-based NPY-Y1 antagonism counterscreen; inhibition, % at 3.6 µM; actives 19% (n = 710); AID 1256, 2008; in the data active = inhibition above about 20%;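 note: cells challenged with NPY then isoproterenol with cAMP sensed through a CNG channel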
NPY-Y2 ant conf – NPY-Y2 receptor antagonists, retest of hits, confirmation, HEK293-CNG cells, membrane potential fluorescence, triplicate; HEK293 NPY-Y2 CNG channel; AID 1257, 2008; shares compounds with NPY-Y2 antag; actives 32% (n = 710); inhibition, % at 2.8 µM;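 active = mean inhibition of triplicate wells above the hit cutoff set in the primary screen, cut at about 17% in these data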
A number is an active result; n = inactive; x = no result given.

SMILES	NPY1 pot ag	NPY-Y2 antag	NPY-Y2 PAM-ag	NPY-Y1 antag	NPY-Y1 antag ct	NPY-Y2 ant conf
c1ccc(-c2nc(CSc3nnc(-c4cccs4)o3)cs2)cc1	n	20.2	n	n	n	20.1
CC1=CC(C)(C)N(S(=O)(=O)c2ccc(F)cc2)c2ccc(C)cc21	n	19	n	n	n	n
CC(C)COP(=O)(OCC(C)C)C(Nc1ccccc1)c1ccc2c(c1)OCO2 (stereo not given)	n	20	n	n	n	n
CN(C)/N=C/c1ccc(P(c2ccc(/C=N/N(C)C)o2)c2ccc(/C=N/N(C)C)o2)o1	n	x	n	n	x	x
CCN(CC)S(=O)(=O)c1cc(C(=O)OCC(=O)Nc2cccc(Br)c2)ccc1F	n	n	n	n	x	x
Fc1ccc(Cn2nnnc2CN2CCN(C3CCCCC3)CC2)cc1	n	19.9	n	n	n	n
COc1ccc(C(=O)N/C(=C/c2cccs2)C(=O)NCCCn2ccnc2)cc1OC	n	22	n	n	n	n
C#CCn1c(=NC(=O)c2cccs2)sc2cccc(OC)c21	n	23	n	n	n	n
FC(F)(F)c1cnc(Sc2ncn[nH]2)c(Cl)c1	n	x	n	n	x	x
CCOC(=O)c1c(-n2cccc2)sc2c1CCCC2=O	n	25	n	n	n	n
O=C(NCCNS(=O)(=O)c1ccccc1)c1cc(OCC(F)(F)F)ccc1OCC(F)(F)F	n	n	n	n	x	x
Cc1nn(Cc2ccccc2Cl)c(C)c1C(=O)NCCN1C(=O)S/C(=C\c2ccccc2)C1=O	n	22	n	n	n	n
CCOc1cccc(Nc2cc3n(c(=O)n2)CCc2cc(OC)c(OC)cc2-3)c1	n	18	n	n	38	65
CCOC(=O)c1c(-c2ccc(C)o2)csc1NC(=O)CSc1nnc(C)s1	n	18	n	n	n	n
CC1CCCN(C(=O)Cc2cn(Cc3cccc(Cl)c3)c3ccccc23)C1 (stereo not given)	n	17	n	n	n	n
O=C(CN(Cc1ccc2c(c1)OCO2)C(=O)CSc1nc2ccccc2o1)NC1CCCCC1	n	17	n	n	n	19
COc1cc(C(C)=O)ccc1COc1ccc(C(=O)O)cc1OC	n	x	n	x	x	x
COc1cc(/C=C2\SC(=S)N(N3CCOCC3)C2=O)cc(OC)c1OC	n	n	n	n	x	x
COc1ccccc1NC(=O)c1ccc(-c2ccc(Br)cc2)o1	n	21	n	n	21	43
CCOC(=O)N1CCN(C(=O)CSCc2ccc(Br)cc2)CC1	n	x	n	n	x	x
Cc1nn(C)c(Cl)c1S(=O)(=O)N1CCC(CO)(CCc2ccccc2)CC1	n	x	n	n	x	x
Cc1cccc(CSCCNC(=O)COc2ccc(Cl)cc2)c1	n	22	n	n	n	17
CC(C)c1nnc(NC(=O)CCC(=O)Nc2ccccc2)s1	n	x	n	x	x	x
CCCCNC(=O)c1onc(CSc2ccccc2F)c1C(=O)O	n	37	n	n	n	18
O=C(O)c1cc(Cl)c2ccccc2c1O	n	19.5	n	n	20.7	n
SMILES	NPY1 pot ag	NPY-Y2 antag	NPY-Y2 PAM-ag	NPY-Y1 antag	NPY-Y1 antag ct	NPY-Y2 ant conf
NC(=O)CNc1n[nH]c(=S)[nH]c1=O	n	x	n	n	x	x
CCCCNC(=O)c1onc(CSc2cccc(C)c2)c1C(=O)O	n	21	n	n	n	n
CC1CCCC(NC(=O)COC(=O)CSc2ccc3ccccc3c2)C1C (stereo not given)	n	19	n	n	28	22
CCOC(=O)C(Cc1ccccc1)C(=O)Nc1cccc(C)c1 (stereo not given)	n	n	n	n	x	x
COc1ccc(CC2(CO)CCN(Cc3ccncc3)CC2)cc1	n	x	n	n	x	x
COc1ccc(Nc2ccnc3ccccc23)cc1	n	n	n	n	x	x
O=C(COC(=O)c1ccc(O)cc1)Nc1ccc(Cl)cc1	n	x	n	n	x	x
Cc1cc(OC(=O)c2cc(Cl)nc3ccccc23)ccc1Cl	n	n	n	n	x	x
O=c1c2ccccc2nc(SCc2cccc(F)c2)n1Cc1ccco1	n	19	n	n	n	n
Cc1cccc(NC(=O)C(c2cccc([N+](=O)[O-])c2)N2CCCCC2)c1 (stereo not given)	n	17	n	n	n	n
